Paper PMC5542862 (Microcirculation (New York, N.Y. : 1994), 2017)
Where two headings read alike, the source gives them in different places.

Columns and labels:
[1] = tested on: arcade and terminal arterioles of the hamster cheek pouch; format: in vivo; settings: for Effect of muscarinic blockade on vasoactivity (in words): atropine 10^−7 M in tissue bath; for Effect of beta-adrenergic blockade on dilation (in words): propranolol 10^−6M in tissue bath; for Dose range of vasodilation / Control Dose Max dilation / Control (%) Max dilation: quiescent tissue; for Dose range of vasodilation: mucocutaneous microvasculature; for Control Dose Max dilation: 60-second micropipette exposure; for Control (%) Max dilation: at the dose of max dilation
Outline: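 Adult male hamsters were anaesthetised with pentobarbital (70 mg/kg), tracheostomised and kept at 37 °C. The left cheek pouch was superfused with 37 °C bicarbonate-buffered saline and rested 30 min. Test compound was given by micropipette (10–20 μm tip, with FITC-dextran 10−6M) at the arcade–terminal junction for 60 s, then 5 min recovery. One full concentration series per site, 2–4 sites ≥1000 μm apart. Fractional diameter change = (baseline−peak)/baseline; repeated-measures ANOVA.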

[2] = tested on: arcade and terminal arterioles of the hamster cheek pouch; assay: Hamster cheek pouch intravital microscopy, nitrosative stress model; format: in vivo; settings: for Vasoactive response after stress compared with before (in words): nitrosative stress, agent 10^−4M by micropipette, n=35; for Effect of nitrosative stress on the concentration response (in words): SNP 10^−4M in tissue bath for 2 minutes; for Stress (%) Max dilation: after stress, at the dose of max dilation
Outline: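 Anaesthetised male hamster cheek pouch, superfused with 37 °C bicarbonate saline. Stress: SNP 10−4M washed into the bath for 2 min, with endothelial dysfunction checked by micropipette acetylcholine 10−4M. Test compound was given by micropipette for 60 s with 5 min recovery, 15 min–3 h after stress, at most four exposures per site. Response = (baseline−peak)/baseline from video; repeated-measures ANOVA, unpaired t-test.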

[3] = target: PDGF-BB; settings: cited from earlier work; for Kd: read-out: KD for PDGF-BB binding
[4] = tested on: PDGF-BB; settings: Lin, et al., 2014, Zhu; cited from earlier work
[5] = tested on: arcade and terminal arterioles of the hamster cheek pouch; format: in vivo; settings: 20s, 50 °C, within 500 μm of heat rim
Outline: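 In the superfused cheek pouch of anaesthetised male hamsters, a thermocouple-controlled microcautery Pt wire (300 μm) applied 50 °C for 20 s. After 15 min, micropipette exposures (60 s, 5 min recovery) were mapped to 1000 μm from the heat rim; only sites within 500 μm are reported. Diameter change = (baseline−peak)/baseline from video; repeated-measures ANOVA or unpaired t-test, α 0.05.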

[6] = tested on: thermal burn injury progression; settings: rat hot comb model; cited from earlier work
[7] = tested on: adult human dermal fibroblasts; settings: cited from earlier work

Molecule: CC(=O)OCC[N+](C)(C)C [acetylcholine, reference compound]
- Diameter change, fractional change from baseline ([1]; arcade arterioles, acetylcholine 10^−4M with atropine (10^−7 M), mean ± SD, n=26 sites): 0.03±0.15
- Diameter change, fractional change from baseline ([1]; arcade arterioles, acetylcholine 10^−4M, no blocker, mean ± SD, n=26 sites): 0.50±0.36
- Diameter change, fractional change from baseline ([1]; terminal arterioles, acetylcholine 10^−4M with atropine (10^−7 M), mean ± SD, n=26 sites): 0.03±0.10
- Diameter change, fractional change from baseline ([1]; terminal arterioles, acetylcholine 10^−4M, no blocker, mean ± SD, n=26 sites): 0.49±0.28

Molecule: Nc1ncnc2c1ncn2[C@@H]1O[C@H](CO)[C@@H](O)[C@H]1O [adenosine, reference compound]
- Diameter change, fractional change from baseline ([1]; arcade arterioles, adenosine 10^−4 M, mean ± SD): 0.54±0.35
- Diameter change, fractional change from baseline ([1]; terminal arterioles, adenosine 10^−4 M, mean ± SD): 0.60±0.43
- Vasoactive response after stress compared with before (in words) [2]: compromised

Molecule: CC(C)NCC(O)c1ccc(O)c(O)c1 (stereo not drawn) [isoproterenol, reference compound]
- Diameter change, fractional change from baseline ([1]; arcade arterioles, isoproterenol 10^−7M with propranolol (10^−6M), mean ± SD, n=23 sites): 0.00±0.11
- Diameter change, fractional change from baseline ([1]; arcade arterioles, isoproterenol 10^−7M, no blocker, mean ± SD, n=23 sites): 0.41±0.3
- Diameter change, fractional change from baseline ([1]; terminal arterioles, isoproterenol 10^−6M with carazolol 10^−9M, mean+sem, significant constriction): −0.50+0.15
- Diameter change, fractional change from baseline ([1]; terminal arterioles, isoproterenol 10^−7M with propranolol (10^−6M), mean ± SD, n=23 sites): 0.01±0.00
- Diameter change, fractional change from baseline ([1]; terminal arterioles, isoproterenol 10^−7M, no blocker, mean ± SD, n=23 sites): 0.43±0.34

Molecule: CNC[C@H](O)c1cccc(O)c1 [phenylephrine, reference compound]
- Diameter change, fractional change from baseline ([1]; arcade arterioles, phenylephrine 10^−5M, no blocker, mean ± SD, n=23 sites): −0.52±0.18
- Diameter change, fractional change from baseline ([1]; arcade arterioles, phenylephrine 10^−6M, mean ± SD): −0.53±0.18
- Diameter change, fractional change from baseline ([1]; terminal arterioles, phenylephrine 10^−5M, no blocker, mean ± SD, n=23 sites): −0.48±0.16
- Diameter change, fractional change from baseline ([1]; terminal arterioles, phenylephrine 10^−6M, mean ± SD): −0.48±0.16
- Vasoactive response after stress compared with before (in words) [2]: unaffected

Molecule: FN: Full-length plasma fibronectin
- Vasoactive response in quiescent tissue (in words) ([1]; arcade and terminal arterioles, 10^−16–10^−4M by micropipette, N=5–8 per peptide): induced only vasodilation
- Effect of muscarinic blockade on vasoactivity (in words) [1]: no effect
- Effect of combined alpha- and beta-adrenergic blockade (in words) ([1]; phentolamine 10^−5M plus propranolol 10^−6M): eliminated only the vasodilation with the peptides and not FN
- Effect of beta-adrenergic blockade on dilation (in words) ([1]; arcade and terminal arterioles): significantly diminished dilation

Molecule: ILRWRPK [P7]
- Effect of muscarinic blockade on vasoactivity (in words) [1]: no effect
- Effect of beta-adrenergic blockade on dilation (in words) ([1]; arcade and terminal arterioles): prevented vasodilation
- Dose range of vasodilation [1]: 10^−9–10^−8 M
- Control Dose Max dilation ([1]; terminal arterioles): 10^−8M
- Control (%) Max dilation ([1]; terminal arterioles): 28%
- Kd [3]: 1000 nM
- Effect of nitrosative stress on the concentration response (in words) [2]: left shift
- Stress (%) Max dilation [2]: 29%
- FN/PDGF-BB binding inhibition [4]: 0.1%

Molecule: LRWRPK [P39]
- Control (%) Max dilation ([1]; terminal arterioles): 8%
- FN/PDGF-BB binding inhibition [4]: 0.0%

Molecule: PSHISKYILRWRPK [EVA-1, epiviosamine-1]
- Effect of muscarinic blockade on vasoactivity (in words) [1]: no effect
- Effect of beta-adrenergic blockade on dilation (in words) ([1]; arcade and terminal arterioles): prevented vasodilation
- Dose range of vasodilation [1]: 10^−9–10^−8 M
- Control Dose Max dilation ([1]; terminal arterioles): 10^−9M
- Control (%) Max dilation ([1]; terminal arterioles): 22%
- Dilation at 10^−8M after thermal stress (in words) ([5]; arcade arterioles): reversed to constriction
- Response to sub-nanomolar dose after thermal stress (in words) ([5]; both arteriolar types): significant vasodilation
- Dilation at 10^−8M after thermal stress (in words) ([5]; terminal arterioles): eliminated
- Effect on thermal burn injury progression (in words) [6]: limits thermal burn injury progression
- Dose range binding PDGF-BB [3]: 10^−8–10^−7 M
- Kd [3]: 200 nM
- Effect of nitrosative stress on the concentration response (in words) [2]: left shift
- Stress (%) Max dilation [2]: 32%
- Dose conferring survival activity [7]: 10^−7 M
- FN/PDGF-BB binding inhibition [4]: 95.5%

Molecule: RWRPK [P37]
- Effect of beta-adrenergic blockade on dilation (in words) ([1]; arcade and terminal arterioles): prevented vasodilation
- Control (%) Max dilation ([1]; terminal arterioles): 19%
- Effect of nitrosative stress on the concentration response (in words) [2]: left shift
- Stress (%) Max dilation [2]: 45%
- FN/PDGF-BB binding inhibition [4]: 0.0%

Molecule: YILRWRPK [P18]
- Effect of beta-adrenergic blockade on dilation (in words) ([1]; arcade and terminal arterioles): prevented vasodilation
- Control Dose Max dilation ([1]; terminal arterioles): 10^−8M
- Control (%) Max dilation ([1]; terminal arterioles): 26%
- FN/PDGF-BB binding inhibition [4]: 26%

Molecule: nitroprusside [reference compound]
- Vasoactive response after stress compared with before (in words) [2]: not compromised
